ChEMBL document CHEMBL3407351, “Pyrido-imidazodiazepinones as a new class of reversible inhibitors of human kallikrein 7” (Eur J Med Chem, 2015)
Blank lines part the entries; values can stand above or below the molecule they belong to. The source made the active and inactive calls. The calls are words filed in the database; no cut-off is given here.

Experiments:
Kallikrein-7 [1] = biological target: T1, Kallikrein-7 (Homo sapiens, UniProt P49862); experiment: Inhibition of human KLK7 using Suc-Leu-Leu-Val-Tyr-AMC as substrate at 50 uM after 15 mins by fluorescence assay relative to control
Target sequence in this assay (P49862 30-253 limits assumed): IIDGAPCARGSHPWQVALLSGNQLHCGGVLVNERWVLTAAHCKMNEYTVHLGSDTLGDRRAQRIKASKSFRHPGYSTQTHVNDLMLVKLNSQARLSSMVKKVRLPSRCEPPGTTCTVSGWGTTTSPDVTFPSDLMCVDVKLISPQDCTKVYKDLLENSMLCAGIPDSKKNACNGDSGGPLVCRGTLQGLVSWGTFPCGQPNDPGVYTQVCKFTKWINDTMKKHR

Kallikrein-7 [2] = biological target: T1, Kallikrein-7; experiment: Inhibition of human KLK7 using Suc-Leu-Leu-Val-Tyr-AMC as substrate after 15 mins by fluorescence assay
Procedure, shortened: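 Recombinant KLK7 at 7.6 nM, final, with 40 µM Suc-LLVY-AMC in pH 8.0 buffer of 50 mM Tris-HCl, 0.01% Tween 20, 1 M NaCl, 2% DMSO. Enzyme preincubated 15 min with compound, then hydrolysis followed for 15 min at 37 °C, ex 360 / em 460 nm. Run in triplicate. Initial rates taken relative to untreated enzyme; IC50 fitted to hyperbolic or Hill equation.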
Target sequence in this assay (P49862 whole entry): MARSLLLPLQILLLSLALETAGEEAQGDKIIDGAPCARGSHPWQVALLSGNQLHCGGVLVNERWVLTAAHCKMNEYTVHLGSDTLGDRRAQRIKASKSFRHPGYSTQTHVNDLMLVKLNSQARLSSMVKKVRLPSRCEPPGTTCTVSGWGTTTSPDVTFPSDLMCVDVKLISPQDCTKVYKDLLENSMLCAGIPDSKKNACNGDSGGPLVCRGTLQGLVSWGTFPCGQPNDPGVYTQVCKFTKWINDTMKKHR

Kallikrein-7 [3] = biological target: T1, Kallikrein-7; experiment: Reversible inhibition of human KLK7 using Suc-Leu-Leu-Val-Tyr-AMC as substrate preincubated for 15 to 60 mins followed by 40 fold dilution by fluorescence assay
Procedure, shortened: (§1)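 KLK7 preincubated with inhibitor, 50 µM where stated, for 15 and 60 min at pH 8.0 and 37 °C. Mixture then diluted 40-fold into buffer holding Suc-LLVY-AMC under the routine KLK7 conditions. Residual activity read fluorimetrically, ex 360 / em 460 nm, and compared with the uninhibited enzyme.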
Target sequence in this assay (P49862 30-253 limits assumed): as the sequence (P49862 30-253 limits assumed) above

Kallikrein-7 [4] = biological target: T1, Kallikrein-7; experiment: Competitive inhibition of human KLK7 using Suc-Leu-Leu-Val-Tyr-AMC as substrate by Lineweaver-Burk plot analysis
Target sequence in this assay (P49862 whole entry): as the sequence (P49862 whole entry) above

[5] = biological target: Kallikrein-5 (Homo sapiens) (UniProt Q9Y337); experiment: Inhibition of human KLK5 using Boc-Val-Pro-Arg-AMC as substrate at 50 uM after 15 mins by fluorescence assay
Procedure, shortened: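 KLK5 at 0.6 nM, final, with 100 µM Boc-VPR-AMC in pH 8.0 buffer of 50 mM Tris-HCl, 0.01% Tween 20, 150 mM NaCl, 2% DMSO. Compound at 50 µM preincubated 15 min with enzyme. Fluorescence then read 15 min at 37 °C, ex 360 / em 460 nm. Inhibition taken from initial rates versus untreated control.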

[6] = biological target: T2, Kallikrein-8 (Homo sapiens) (UniProt O60259); experiment: Inhibition of human KLK8 using Boc-Val-Pro-Arg-AMC as substrate at 50 uM after 15 mins by fluorescence assay
T2 sequence (whole entry): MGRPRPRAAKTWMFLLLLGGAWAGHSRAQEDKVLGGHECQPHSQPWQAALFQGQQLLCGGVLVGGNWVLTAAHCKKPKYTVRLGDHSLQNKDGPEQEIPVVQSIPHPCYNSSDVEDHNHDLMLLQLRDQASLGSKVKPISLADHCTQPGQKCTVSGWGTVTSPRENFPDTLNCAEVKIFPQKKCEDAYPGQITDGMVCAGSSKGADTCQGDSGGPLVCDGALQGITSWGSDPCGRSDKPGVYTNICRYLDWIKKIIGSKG
Procedure, shortened: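 KLK8 at 1 nM, final, with 100 µM Boc-VPR-AMC in pH 8.0 Tris-HCl buffer containing 0.01% Tween 20 and 2% DMSO. Compound at 50 µM preincubated with enzyme 15 min. Substrate hydrolysis then monitored 15 min at 37 °C, ex 360 / em 460 nm. Initial rates compared with the untreated enzyme.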

[7] = biological target: T3, Kallikrein-14 (Homo sapiens) (UniProt Q9P0G3); experiment: Inhibition of human KLK14 using Boc-Val-Pro-Arg-AMC as substrate at 50 uM after 15 mins by fluorescence assay
T3 sequence (whole entry): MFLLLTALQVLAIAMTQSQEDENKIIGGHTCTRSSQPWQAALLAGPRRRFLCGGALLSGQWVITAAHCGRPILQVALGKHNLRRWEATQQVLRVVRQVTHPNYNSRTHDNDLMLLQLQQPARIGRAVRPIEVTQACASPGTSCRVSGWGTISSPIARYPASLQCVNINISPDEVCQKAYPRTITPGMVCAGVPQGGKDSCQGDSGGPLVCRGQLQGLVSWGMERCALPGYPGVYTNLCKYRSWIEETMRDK
Procedure, shortened: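 KLK14 at 0.2 nM, final, with 10 µM Boc-VPR-AMC in pH 8.0 buffer of 50 mM Tris-HCl, 0.01% Tween 20, 1 M NaCl, 2% DMSO. Compound at 50 µM preincubated 15 min with enzyme. Fluorescence then read 15 min at 37 °C, ex 360 / em 460 nm. Percent inhibition taken from initial rates relative to control.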

Kallikrein-7 [8] = biological target: T1, Kallikrein-7; experiment: Reversible inhibition of human KLK7 using Suc-Leu-Leu-Val-Tyr-AMC as substrate at 50 uM preincubated for 15 mins followed by 40 fold dilution by fluorescence assay; procedure, shortened: as §1
Target sequence in this assay (P49862 30-253 limits assumed): as the sequence (P49862 30-253 limits assumed) above

HeLa = experiment: Cytotoxicity against human HeLa cells assessed as cell death after 48 to 72 hrs by XTT assay; format: functional, cell-based
Procedure, shortened: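 Cells seeded at 5000/well in DMEM with 10% FBS, penicillin and streptomycin, 37 °C, 5% CO2. Compounds in DMSO added 20 h later, final DMSO 1%; screened at 100 µM, then over a concentration range, at least three wells per condition. Absorbance read at 485 nm after 3 h, viability given relative to DMSO controls, EC50 taken as 50% cell death.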

[9] = Cytotoxicity against human PC3 cells assessed as cell death after 48 to 72 hrs by XTT assay; format: functional, cell-based, PC-3
Procedure, shortened: (§2)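 Cells seeded at 5000 per well in DMEM with 10% FBS, penicillin and streptomycin (100 µg/mL each), 37°C, 5% CO2. Compound in DMSO added 20 h after seeding, 1% DMSO final, DMSO-only controls. At least three wells per condition. Viability relative to DMSO; EC50 = concentration giving 50% cell death.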

SW-620 = experiment: Cytotoxicity against human SW620 cells assessed as cell death after 48 to 72 hrs by XTT assay; format: functional, cell-based; procedure, shortened: as §2
[10] = Homo sapiens, HeLa, read-out: EC50

Chain of Kallikrein-5 (Homo sapiens) (Q9Y337 whole entry): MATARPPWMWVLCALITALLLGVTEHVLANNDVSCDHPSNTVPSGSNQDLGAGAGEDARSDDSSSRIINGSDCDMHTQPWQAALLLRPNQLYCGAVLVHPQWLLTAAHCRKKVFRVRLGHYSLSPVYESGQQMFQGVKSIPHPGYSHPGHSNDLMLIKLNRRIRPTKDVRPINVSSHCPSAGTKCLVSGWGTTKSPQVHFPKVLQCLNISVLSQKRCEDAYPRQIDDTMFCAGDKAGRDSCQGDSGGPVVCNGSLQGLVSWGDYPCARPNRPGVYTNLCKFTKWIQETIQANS

SMILES: COc1ccc(C2=Nc3nc4ccccn4c3C(=O)[C@H](CO)N2)cc1OC
inhibition (Kallikrein-7 [1]): < 30%

SMILES: COc1ccc(C2=Nc3nc4ccccn4c3C(=O)[C@H](C)N2)cc1OC
inhibition (Kallikrein-7 [1]): < 30%

SMILES: Cc1ccccc1C(=O)N[C@@H](Cc1ccccc1)C(=O)c1c(N)nc2ccccn12
IC50 (Kallikrein-7 [2]): 135 µM

SMILES: COc1ccc(C2=Nc3nc4ccccn4c3C(=O)[C@H](COCc3ccccc3)N2)cc1OC
inhibition (Kallikrein-7 [1]): < 30%

SMILES: COc1ccc(C2=Nc3nc4ccccn4c3C(=O)[C@H](Cc3ccc(OCc4ccccc4)cc3)N2)cc1OC
inhibition (Kallikrein-7 [1]): < 30%

SMILES: Nc1nc2ccccn2c1C(=O)[C@H](Cc1ccccc1)NC(=O)/C=C/c1ccccc1
inhibition (Kallikrein-7 [1]): < 30%

SMILES: Nc1nc2ccccn2c1C(=O)[C@H](Cc1ccccc1)NC(=O)Cc1ccccc1
IC50 (Kallikrein-7 [2]): 149 µM

SMILES: COc1ccc(C2=Nc3nc4ccccn4c3C(=O)[C@H](Cc3ccccc3)N2)cc1OC
IC50 (Kallikrein-7 [2]): 33.5 µM
Ki (Kallikrein-7 [4]): 27 µM
inhibition [5]: inactive
inhibition [6]: inactive
inhibition [7]: inactive
inhibition (Kallikrein-7 [8]): Active
EC50 (HeLa; [10]): 24.3 µM
EC50 ([9]; Homo sapiens, PC-3, read-out: EC50): 64.8 µM
EC50 (SW-620; sw-620): Not Active

SMILES: COc1ccc(C2=Nc3nc4ccccn4c3C(=O)[C@H](Cc3ccccc3)N2C)cc1OC
inhibition (Kallikrein-7 [1]): < 30%

SMILES: COc1ccc(C(=O)N[C@@H](Cc2ccccc2)C(=O)c2c(N)nc3ccccn23)cc1OC
inhibition (Kallikrein-7 [1]): < 30%

SMILES: Cc1ccccc1C1=Nc2nc3ccccn3c2C(=O)[C@H](C)N1
inhibition (Kallikrein-7 [1]): < 30%

SMILES: Nc1nc2ccccn2c1C(=O)[C@H](Cc1ccccc1)NC(=O)c1ccccn1
inhibition (Kallikrein-7 [1]): < 30%

SMILES: CC(C)CC1=Nc2nc3ccccn3c2C(=O)[C@H](Cc2ccccc2)N1
inhibition (Kallikrein-7 [1]): < 30%

SMILES: Cc1ccc(C2=Nc3nc4ccccn4c3C(=O)[C@H](Cc3ccccc3)N2)c(C)c1
IC50 (Kallikrein-7 [2]): 83.9 µM
EC50 (HeLa; hela): Not Active
EC50 ([9]; pc-3): Not Active
EC50 (SW-620; Homo sapiens, SW-620, read-out: EC50): 67.8 µM

SMILES: COc1cc(C2=Nc3nc4ccccn4c3C(=O)[C@H](Cc3ccccc3)N2)cc(OC)c1OC
IC50 (Kallikrein-7 [2]): 55.7 µM
EC50 (HeLa; [10]): 53.8 µM
EC50 ([9]; pc-3): Not Active
EC50 (SW-620; sw-620): Not Active

SMILES: COc1ccc(C2=Nc3nc4ccccn4c3C(O)[C@H](Cc3ccccc3)N2)cc1OC (some centres not stated)
inhibition (Kallikrein-7 [1]): < 30%

SMILES: Cc1ccccc1C1=Nc2nc3ccccn3c2C(=O)[C@H](COCc2ccccc2)N1
inhibition (Kallikrein-7 [1]): < 30%

SMILES: O=C1c2c(nc3ccccn23)N=C(c2cc(O)ccc2O)N[C@H]1Cc1ccccc1
inhibition (Kallikrein-7 [1]): < 30%

SMILES: O=C1Nc2nc3ccccn3c2C(=O)[C@H](Cc2ccccc2)N1
inhibition (Kallikrein-7 [1]): < 30%

SMILES: COc1ccc(OC)c(C2=Nc3nc4ccccn4c3C(=O)[C@H](Cc3ccccc3)N2)c1
IC50 (Kallikrein-7 [2]): 80.9 µM
EC50 (HeLa; [10]): 40 µM
EC50 ([9]; pc-3): Not Active
EC50 (SW-620; sw-620): Not Active

SMILES: Nc1nc2ccccn2c1C(=O)[C@H](Cc1ccccc1)NC(=O)CCc1ccccc1
inhibition (Kallikrein-7 [1]): < 30%

SMILES: Nc1nc2ccccn2c1C(=O)[C@H](Cc1ccccc1)NC(=O)c1ccc[nH]1
inhibition (Kallikrein-7 [1]): < 30%

SMILES: Nc1nc2ccccn2c1C(=O)[C@H](Cc1ccccc1)NC(=O)c1ccccc1
inhibition (Kallikrein-7 [1]): < 30%

SMILES: Cc1ccccc1C1=Nc2nc3ccccn3c2C(=O)[C@H](Cc2cccc3ccccc23)N1
inhibition (Kallikrein-7 [1]): < 30%

SMILES: COc1ccc(C2=Nc3nc4ccccn4c3C(=O)[C@H](Cc3ccc(O)cc3)N2)cc1OC
inhibition (Kallikrein-7 [1]): < 30%

SMILES: Nc1nc2ccccn2c1C(=O)[C@H](Cc1ccccc1)NC(=O)c1ccncc1
inhibition (Kallikrein-7 [1]): < 30%

Other lines, results leading:

inhibition (Kallikrein-7 [1]): < 30%
SMILES: Cc1cccc(C2=Nc3nc4ccccn4c3C(=O)[C@H](Cc3ccccc3)N2)c1

inhibition (Kallikrein-7 [1]): < 30%
SMILES: O=C1c2c(nc3ccccn23)N=C(c2cccnc2)N[C@H]1Cc1ccccc1

inhibition (Kallikrein-7 [1]): < 30%
SMILES: O=C1c2c(nc3ccccn23)N=C(c2ccc([N+](=O)[O-])cc2)N[C@H]1Cc1ccccc1

IC50 (Kallikrein-7 [2]): 72 µM
SMILES: COc1ccc(C2=Nc3nc4ccccn4c3C(=O)[C@H](Cc3ccccc3)N2)cc1

inhibition (Kallikrein-7 [1]): < 30%
SMILES: O=C1c2c(nc3ccccn23)N=C(c2ccc(Br)cc2)N[C@H]1Cc1ccccc1

IC50 (Kallikrein-7 [2]): 68 µM
SMILES: Cc1ccc(C2=Nc3nc4ccccn4c3C(=O)[C@H](Cc3ccccc3)N2)cc1

inhibition (Kallikrein-7 [1]): > 30%
IC50 (Kallikrein-7 [2]): 57 µM
inhibition (Kallikrein-7 [3]): Active
Ki (Kallikrein-7 [4]): 50.6 µM
inhibition [5]: inactive
inhibition [6]: inactive
inhibition [7]: inactive
SMILES: Cc1ccccc1C1=Nc2nc3ccccn3c2C(=O)[C@H](Cc2ccccc2)N1

IC50 (Kallikrein-7 [2]): 125 µM
SMILES: O=C1c2c(nc3ccccn23)N=C(c2cccc(O)c2)N[C@H]1Cc1ccccc1

IC50 (Kallikrein-7 [2]): 95.9 µM
SMILES: Cc1ccccc1C1=Nc2nc3ccccn3c2C(=O)[C@@H](Cc2ccccc2)N1

inhibition (Kallikrein-7 [1]): < 30%
SMILES: O=C1c2c(nc3ccccn23)N=C(c2ccccc2)N[C@H]1Cc1ccccc1

inhibition (Kallikrein-7 [1]): < 30%
SMILES: O=C1c2c(nc3ccccn23)N=C(c2ccccc2O)N[C@H]1Cc1ccccc1

inhibition (Kallikrein-7 [1]): < 30%
SMILES: COc1cccc(C2=Nc3nc4ccccn4c3C(=O)[C@H](Cc3ccccc3)N2)c1

inhibition (Kallikrein-7 [1]): < 30%
SMILES: COc1ccccc1C1=Nc2nc3ccccn3c2C(=O)[C@H](Cc2ccccc2)N1
